HKDC1 inhibitor: inhibitors of human hexokinase HKDC1 | recombinant HKDC1, G6PDH/diaphorase resazurin coupled fluorescence | inhibition, % at 20 µM | actives 0.16% (n = 340,000);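 active = inhibition above about 35% when tested at 20 µM, limit read from the data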
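Test system: Recombinant HKDC1 (HK5) hexokinase enzyme, produced in-house | Input: HKDC1 at 5 µg/mL | Buffer or medium: Tris pH 8.0 buffer with MgCl2, Tween-20, BSA, BME | Schedule: 90 min reaction incubation at room temperature, dark | Technique: Resazurin-to-resorufin fluorescence via G6PDH and diaphorase coupling, 525/613 nm | Controls: DMSO wells with and without enzyme mix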
MIN6 prolif-1: MIN6 beta-cell proliferation induction; MIN6 cells proliferation, ATPlite luminescence, 48 h; cells starved in 0.2% serum; 100% = growth in 10% serum; proliferation, % at 10 µM; actives 0.29% (n = 330,000); AID 2380;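 active = compounds whose signal lies at least 3.5 SD above the mean of all wells on their plate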
PvdQ acylase: blocks Pseudomonas aeruginosa PvdQ acylase activity | purified PvdQ acylase, fluorescence plate reader | inhibition, % at 10 µM | actives 0.063% (n = 340,000); in the data active = inhibition above about 30%, passing the limit was not always enough
IMP-1 inhibitor: blocks Pseudomonas aeruginosa IMP-1 metallo-beta-lactamase; purified IMP-1, nitrocefin hydrolysis, epi-absorbance fluorescence; inhibition, % at 5.6 µM; actives 0.45% (n = 290,000); AID 1556;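 active = inhibition above the mean plus 3 SD of all compounds in the same screening run, cut at about 4.5% in these data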
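system = purified recombinant IMP-1 beta-lactamase | amount = 0.2 nM IMP-1, as dispensed | medium = HEPES buffer pH 7.1 with ZnSO4 and Brij 35 | times = 25 °C, 15 min preincubation, 25 min reaction | detection = plate fluorescence quenching by hydrolysis product, ex 480/em 530 nm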
VIM-2 inh: inhibitors of Pseudomonas aeruginosa VIM-2 metallo-beta-lactamase; actives 0.89% (n = 290,000); purified VIM-2, nitrocefin hydrolysis, epi-absorbance fluorescence; inhibition, % at 5.6 µM; AID 1527;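 active = inhibition above the mean of all tested compounds plus 3 SD, cutoff set per screening run, cut at about 7.5% in these data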;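 also: red hydrolysis product quenches plate fluorescence so inhibitors raise well fluorescence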
ATG4B inhibitor: inhibitors of human ATG4B cysteine protease. Q9Y4P1. ATG4B cleavage of LC3-PLA2, NBD-HPC fluorescence, 1 h. inhibition, % at 8.33 µM. actives 0.51% (n = 340,000). AID 504462; in the data active = inhibition above about 40%
MIN6 prolif-2: MIN6 beta-cell replication induction, confirmed; MIN6 beta-cell proliferation, ATPlite luminescence, 48 h; cells kept in 0.2% serum; scaled between 0.2% and 10% serum; proliferation increase, % at 50 µM; shares compounds with MIN6 prolif-1; 920 tested, under 10 active;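 active = proliferation increase above 40% at any of the four tested concentrations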
Numbers stand for hits; n = inactive; x = not tested or not shown. Shown are actives, neighbours in structure and some others; about 2% of the full set was active somewhere.

SMILES	HKDC1 inhibitor	MIN6 prolif-1	PvdQ acylase	IMP-1 inhibitor	VIM-2 inh	ATG4B inhibitor	MIN6 prolif-2
O=c1[nH]c2ccc(Cl)cc2c(=O)n1Cc1ccco1	n	7.2	n	n	n	n	n
CC(C)(C)[C@H]1COC(=O)[C@@H](Cc2ccc(F)cc2)CC/C=C/C[C@@H](CC(=O)N[C@H](CO)Cc2ccccc2)C(=O)N1	n	n	n	x	x	n	x
Cc1ccc(Sc2c([N+](=O)[O-])ncn2C)cc1	n	n	n	n	n	n	x
O=C(CC12CC3CC(CC(C3)C1)C2)NC(=S)Nc1ccc(CN2CCOCC2)cc1	n	n	n	n	n	n	x
Fc1cccc(Nc2nc3ccccc3n3cnnc23)c1	n	n	n	n	n	n	x
Cn1c(N)c(S(=O)(=O)NCc2ccc(Cl)cc2)c(=O)n(C)c1=O	n	n	n	n	n	n	x
CCCCn1ccnc1C(=O)c1cccc(S(=O)(=O)N2CC(C)CC(C)C2)c1 (stereo not drawn)	n	n	n	n	n	n	x
CNC(=S)Nc1ccc([N+](=O)[O-])cc1C	n	9.9	n	n	n	n	n
Cc1ccc([C@H]2C(C(=O)O)=CC[C@@H](c3cccc(Cl)c3)N2S(=O)(=O)c2ccc(C)cc2)cc1	n	x	n	x	x	n	x
O=C(Nc1ccncc1)c1ccc2ncsc2c1	n	n	n	x	x	n	x
COc1ccccc1NC(=O)N1CCN(c2ccccc2F)CC1	n	7.3	n	n	n	n	n
COc1ccc(F)cc1C1=CC(=O)C[C@H](c2ccc3c(c2)OCO3)C1	n	n	n	x	x	n	x
Cc1ccc2[nH]c(C)c(/C=N/Nc3nc4ccccc4s3)c2c1	n	n	n	n	n	n	x
Cc1cc(C)nc(NC(=NCCc2c[nH]c3ccccc23)NC(=O)c2ccco2)n1	n	12.0	n	n	n	n	n
COc1cc2c(cc1OC)CN(C(=O)c1sccc1C)CC2	n	5.1	n	n	n	n	n
Cc1ccc(C2=CC(c3ccccc3)n3ncnc3N2)cc1 (stereo not drawn)	n	12.1	n	x	x	n	n
COc1ccc(/C(C)=N/NC(=O)CNC(=O)c2cccnc2)c(OC)c1	n	6.4	n	n	n	n	n
Cc1ccc(C(=O)OCC(=O)Nc2sccc2C(N)=O)cc1NC(=O)c1ccco1	n	6.1	n	n	n	n	n
CN(c1ncnc(N)c1[N+](=O)[O-])C1CCCCC1	n	24.8	37.9	n	n	n	n
CCOC(=O)C(=CNc1ccccc1N1CCOCC1)C(=O)OCC	n	6.0	n	n	n	n	n
S=c1[nH]nc(-c2ccc(Cl)cc2)n1-c1ccc2c(c1)OCCO2	n	n	n	n	n	n	x
COc1ccc(N=c2oc3c(OC)cccc3cc2C(=O)NCc2ccco2)cc1OC	n	n	n	n	n	n	x
Cc1ccc2c(c1)cc(CN(Cc1ccc3c(c1)OCO3)C(=O)c1ccccc1)c1nnnn12	n	8.0	n	n	n	n	n
COc1ccc(CN2CCCCC2c2cccnc2)c(OC)c1C (stereo not drawn)	n	6.7	n	n	n	n	n
C=CCn1c(Cc2c(C)[nH]c3ccccc23)nnc1SCC(=O)NCc1ccc(F)cc1	n	6.9	n	n	n	n	n
SMILES	HKDC1 inhibitor	MIN6 prolif-1	PvdQ acylase	IMP-1 inhibitor	VIM-2 inh	ATG4B inhibitor	MIN6 prolif-2
COc1ccc(/C(C)=N/NC(=O)C(NC(=O)c2ccccc2)c2n[nH]c(=O)c3ccccc23)c(OC)c1 (stereo not drawn)	n	6.8	n	n	n	n	n
Cc1nn(C)cc1-c1n[nH]c(=S)n1-c1ccc(F)cc1	n	n	n	n	n	n	x
Cc1ccc(NC(=O)CCC(=O)N/N=C/c2coc3ccc(F)cc3c2=O)cc1	n	10.6	n	x	x	n	n
O=C(NCCOC(=O)C1COc2ccccc2O1)c1cccnc1 (stereo not drawn)	n	n	n	n	n	n	x
O=C(NCc1ccc(F)cc1F)Nc1cnccc1C(F)(F)F	n	n	n	n	n	n	x
C/C(=N\NC(=O)C1CC1)c1ccccc1O	n	11.3	n	n	n	n	n

Source: PubChem BioAssay (several laboratories)
